Experiments:
[1] = molecular target: Trypanothione reductase (Trypanosoma brucei brucei, UniProt P39051); experiment: Inhibition of recombinant trypanothione reductase from Trypanosoma brucei brucei S427 by DTNB-coupled spectrophotometric assay
Procedure, shortened: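 Recombinant T. brucei brucei S427 TryR tested in a nonenzymatically coupled spectrophotometric assay, where DTNB reduction to TNB is followed as A412 increase. IC50 is the mean of independent duplicates (at least two replicates).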

[2] = test system: Trypanosoma brucei brucei; experiment: Antitrypanosomal activity against blood stream form Trypanosoma brucei brucei by resazurin fluorescence-based viability assay; format: functional, organism-based
Procedure, shortened: (§1)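 Bloodstream-form T. b. brucei parasites and MRC5 cells were assayed in resazurin fluorescence-based viability tests. […] Pentamidine served as the positive control in all T. brucei plates.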

[3] = test system: MRC5; experiment: Cytotoxicity against human MRC5 cells by resazurin fluorescence-based viability assay; format: cell-based; procedure, shortened: as §1

Sequence of Trypanothione reductase (P39051 whole entry): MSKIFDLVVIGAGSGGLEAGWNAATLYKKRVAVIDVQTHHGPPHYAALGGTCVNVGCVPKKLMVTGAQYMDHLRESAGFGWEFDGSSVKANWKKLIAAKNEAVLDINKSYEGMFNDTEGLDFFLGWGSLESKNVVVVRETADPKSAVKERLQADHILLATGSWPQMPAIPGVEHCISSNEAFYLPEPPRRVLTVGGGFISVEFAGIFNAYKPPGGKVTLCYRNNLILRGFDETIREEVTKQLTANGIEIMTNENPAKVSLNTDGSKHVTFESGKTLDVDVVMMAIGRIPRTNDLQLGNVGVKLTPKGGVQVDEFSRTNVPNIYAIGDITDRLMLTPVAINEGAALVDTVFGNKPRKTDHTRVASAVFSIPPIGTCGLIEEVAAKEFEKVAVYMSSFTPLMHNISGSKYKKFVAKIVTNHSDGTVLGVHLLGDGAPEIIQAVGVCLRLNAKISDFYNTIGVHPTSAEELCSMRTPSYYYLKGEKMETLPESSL

Row | SMILES | IC50 [1] | EC50 [2] | EC50 [3]
1 | CC1=Nc2ccc(Cl)cc2C(c2cccc(Cl)c2)N1CCN1CCCCC1 (stereo not drawn) | 1200 nM |  | 
2 | CC1=Nc2ccc(Cl)cc2C(c2ccc(C)cc2)N1CCN1CCCCC1 (racemic) | 590 nM | 1.4 µM | 5 µM
3 | CC1=Nc2ccc(Cl)cc2C(c2ccccc2)N1CCN1CCN(C(=O)c2ccco2)CC1 (racemic) | 420 nM | 10 µM | 23 µM
4 | CC1=Nc2ccc(Cl)cc2C(c2ccccc2)N1CCN(C)C (racemic) | 3500 nM |  | 
5 | CC1=Nc2ccc(Cl)cc2C(c2ccccc2)N1CCc1ccccc1 (racemic) | 2000 nM |  | 
6 | CC1=Nc2ccc(Cl)cc2C(c2ccccc2)N1CCCN(C)C (racemic) | 1000 nM |  | 2.7 µM
7 | CC1=Nc2ccc(Cl)cc2C(c2ccccc2)N1CCNC(=O)C1CC1 (racemic) | 2300 nM |  | 
8 | CC1=Nc2ccc(Cl)cc2C(c2ccccc2)N1CCNC(=O)Cc1ccccc1 (racemic) | 1800 nM |  | 
9 | CC1=Nc2ccc(Cl)cc2C(c2ccccc2)N1CCN1CCCCC1 (racemic) | 1800 nM | 1.3 µM | 14 µM
10 | CC1=Nc2ccc(Cl)cc2C(c2ccccc2)N1CCNC(=O)CN(C)C (racemic) | 810 nM | 13 µM | 12 µM
11 | CC(=O)NCCN1C(C)=Nc2ccc(Cl)cc2C1c1ccccc1 (racemic) | 2100 nM |  | 
12 | CC1=Nc2ccc(Cl)cc2C(c2cccc(O)c2)N1CCN1CCCCC1 (racemic) | 1600 nM |  | 
13 | CC1=Nc2ccc(Cl)cc2C(c2ccccc2)N1Cc1ccc(Cl)cc1 (racemic) | 2200 nM |  | 
14 | CC1=Nc2ccc(Cl)cc2C(c2ccc(C)c(C)c2)N1CCN1CCCCC1 (racemic) | 6800 nM |  | 
15 | COc1ccc(C2(O)c3cc(Cl)ccc3N=C(C)N2CCN2CCCCC2)cc1 (racemic) | 4900 nM |  | 
16 | CC1=Nc2ccc(Cl)cc2C(C2CCCCC2)N1CCN1CCCCC1 (racemic) | 27000 nM |  | 
17 | CCOC(=O)CN1C(C)=Nc2ccc(Br)cc2C1c1ccccc1 (racemic) | 12000 nM |  | 
18 | CCN1C(C)=Nc2ccc(Cl)cc2C1c1ccccc1 (racemic) | 1200 nM |  | 
19 | COC(=O)CN1C(C)=Nc2ccc(Cl)cc2C1c1ccccc1 (racemic) | 9400 nM |  | 
20 | CC1=Nc2ccc(Cl)cc2C(c2ccc(Cl)c(Cl)c2)N1CCN1CCCCC1 (racemic) | 1300 nM |  | 
21 | CC1=Nc2ccc(Cl)cc2C(c2ccc(F)cc2)N1CCN1CCCCC1 (racemic) | 4900 nM |  | 
22 | CC1=Nc2ccc(Cl)cc2C(c2ccccc2)N1Cc1cccc(C(F)(F)F)c1 (racemic) | 1500 nM |  | 

Row | SMILES | IC50 [1] | EC50 [2] | EC50 [3]
23 | O=C1CN2C(=Nc3ccc(Br)cc3C2c2ccccc2)CCN1 (racemic) | 39000 nM |  | 
24 | CC1=Nc2ccc(-c3ccncc3)cc2C(c2ccccc2)N1CCN1CCCCC1 (stereo not drawn) | 4400 nM |  | 
25 | COCC(=O)NCCN1C(C)=Nc2ccc(Cl)cc2C1c1ccccc1 (racemic) | 1300 nM |  | 
26 | CC1=Nc2ccc(Cl)cc2C(O)(c2ccc(C)cc2)N1CCN1CCCCC1 (racemic) | 710 nM | 1.5 µM | 5.7 µM
27 | CC1=Nc2ccc(Cl)cc2C(c2ccc(O)cc2)N1CCN1CCCCC1 (racemic) | 20000 nM |  | 
28 | COc1cccc(C2c3cc(Cl)ccc3N=C(C)N2CCN2CCCCC2)c1 (stereo not drawn) | 28000 nM |  | 
29 | CC1=Nc2ccc(Cl)cc2C(c2ccccc2)N1Cc1ccccc1F (racemic) | 940 nM | 14 µM | 36 µM
30 | CC1=Nc2ccc(-c3ccsc3)cc2C(c2ccccc2)N1CCN1CCCCC1 (stereo not drawn) | 790 nM |  | 
31 | COC(=O)CN1C(C)=Nc2ccc(Br)cc2C1c1ccccc1Cl (racemic) | > 100000 nM |  | 
32 | CC1=Nc2ccc(Cl)cc2C(c2ccccc2)N1Cc1cccc(Cl)c1 (racemic) | 3500 nM |  | 
33 | CC1=Nc2ccc(-c3ccco3)cc2C(c2ccccc2)N1CCN1CCCCC1 (racemic) | 1300 nM |  | 
34 | COC(=O)CN1C(CCN2CCOCC2)=Nc2ccc(Br)cc2C1c1ccccc1 (racemic) | 93000 nM |  | 
35 | CC1=Nc2ccc(Cl)cc2C(c2ccccc2)N1CCN1CCN(C(=O)c2ccccc2)CC1 (racemic) | 1600 nM |  | 
36 | CC1=Nc2ccc(Cl)cc2C(c2ccccc2)N1CCNC(=O)c1ccccc1 (racemic) | 1700 nM |  | 
37 | CC(=O)N1CCN(CCN2C(C)=Nc3ccc(Cl)cc3C2c2ccccc2)CC1 (racemic) | 1700 nM |  | 
38 | CC1=Nc2ccc(Cl)cc2C(c2ccc(C(C)(C)C)cc2)N1CCN1CCCCC1 (racemic) | 7900 nM |  | 
39 | CCC1=Nc2ccc(Br)cc2C(c2ccccc2)N1CC(=O)OC (racemic) | 23000 nM |  | 
40 | CC1=Nc2ccc(Cl)cc2C(c2ccccc2)N1CCO (racemic) | 1700 nM |  | 
41 | CC1=Nc2ccc(Cl)cc2C(c2cccc(C)c2)N1CCN1CCCCC1 (racemic) | 4600 nM |  | 
42 | CC1=Nc2ccc(Br)cc2C(c2ccccc2)N1CC(=O)NN (racemic) | 15000 nM |  | 
43 | CC1=Nc2ccc(-c3ccccc3)cc2C(c2ccccc2)N1CCN1CCCCC1 (racemic) | 7300 nM | 0.75 µM | 3.4 µM
44 | O=C1CN2C(=Nc3ccc(Br)cc3C2c2ccccc2)CN1 (racemic) | 37000 nM |  | 

Row | SMILES | IC50 [1] | EC50 [2] | EC50 [3]
45 | CC1=Nc2ccc(Cl)cc2C(c2ccc(Cl)cc2)N1CCN1CCCCC1 (racemic) | 730 nM |  | 
46 | CC1=Nc2ccc(Cl)cc2C(c2ccccc2)N1CCN1CCN(C(=O)OC(C)(C)C)CC1 (racemic) | 1500 nM |  | 
47 | CC1=Nc2ccc(Cl)cc2C(c2ccccc2)N1Cc1ccc(C)cc1 (racemic) | 1300 nM |  | 
48 | CC1=Nc2ccc(Cl)cc2C(c2ccccc2)N1Cc1ccccc1 (racemic) | 930 nM | 13 µM | 46 µM
49 | COC(=O)CN1C(c2ccccc2)=Nc2ccc(C)cc2C1c1ccccc1 (racemic) | > 100000 nM |  | 
50 | CC1=Nc2ccc(-c3cc4ccccc4o3)cc2C(c2ccccc2)N1CCN1CCCCC1 (racemic) | 8500 nM |  | 
51 | COC(=O)CN1C(c2cc(OC)c(OC)c(OC)c2)=Nc2ccc(C)cc2C1c1ccccc1 (racemic) | > 100000 nM |  | 
52 | CC1=Nc2ccc(-c3cccc4ccccc34)cc2C(c2ccccc2)N1CCN1CCCCC1 (racemic) | 8000 nM |  | 
53 | CC1=Nc2ccc(Br)cc2C(c2ccccc2)N1CC(=O)O (racemic) | 37000 nM |  | 
54 | CNCCN1C(C)=Nc2ccc(Cl)cc2C1c1ccccc1 (racemic) | 2000 nM |  | 
55 | CC1=Nc2ccc(Cl)cc2C(c2ccccc2)N1CCN1CCN(C(=O)Cc2ccccc2)CC1 (racemic) | 2000 nM |  | 
56 | CC1=Nc2ccc(Cl)cc2C(c2ccccc2)N1CCN1CCOCC1 (racemic) | 2800 nM |  | 
57 | COc1ccc(C2c3cc(Cl)ccc3N=C(C)N2CCN2CCCCC2)cc1 (racemic) | 1500 nM |  | 
58 | CC1=Nc2ccc(Cl)cc2C(O)(c2ccc(F)cc2)N1CCN1CCCCC1 (racemic) | 8300 nM |  | 
59 | CC1=Nc2ccc(Cl)cc2C(Cc2ccccc2)N1CCN1CCCCC1 (racemic) | 50000 nM |  | 
60 | CC1=Nc2c(-c3ccccc3)cc(Cl)cc2C(c2ccccc2)N1CCCN(C)C (racemic) | 24000 nM |  | 
61 | COC(=O)CN1C(CN2CCOCC2)=Nc2ccc(Br)cc2C1c1ccccc1 (racemic) | 89000 nM |  | 
62 | CC1=Nc2ccc(Cl)cc2C(c2ccccc2)N1Cc1ccc(C(F)(F)F)cc1 (racemic) | 2200 nM |  | 
63 | CC1=Nc2ccc(Cl)cc2C(c2ccccc2)N1CCNC(=O)OC(C)(C)C (racemic) | 2600 nM |  | 
64 | COCC(=O)N1CCN(CCN2C(C)=Nc3ccc(Cl)cc3C2c2ccccc2)CC1 (racemic) | 1600 nM |  | 
65 | CC1=Nc2ccc(Cl)cc2C(c2ccccc2)N1CCN1CCN(C(=O)C2CC2)CC1 (racemic) | 1500 nM |  | 
66 | COc1ccccc1CN1C(C)=Nc2ccc(Cl)cc2C1c1ccccc1 (racemic) | 1100 nM |  | 
